# The list is not random: actives were taken first. Their share in the collection is about 1.5%.
# Runt-CBFb FRET – blocks binding of human RUNX1 Runt domain to CBFb | inhibition, % at 20 µM | Cerulean-Runt/Venus-CBFb FRET ratio 530/480, 1 h | 220,000 tested, 0.46% active | AID 1496 | Q01196+Q13951;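 active means inhibition over about 50% at 20 µM in the single-dose screen, limit read from the data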;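 further: 0% = DMSO wells and 100% = excess unlabeled CBFb competitor control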
#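 Assay system: Cerulean-Runt domain fusion protein, energy donor; Signal: fluorescence energy transfer, 422 nm excitation, 530/480 nm emission; Timing: 1 h compound exposure, room temperature; Control set: unlabeled CBFb; Medium: Tris buffer pH 7.5 with salts and BSA; Compound: single test concentration of 20 µM, 1% DMSO final; Probe or stimulus: Venus-CBFb 100 nM.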
# Runt-SMMHC FRET – inhibitors of human RUNX1 Runt domain binding to CBFb-SMMHC; AID 1434; 220,000 tested, 0.74% active; Cerulean-Runt/Venus-CBFb-SMMHC FRET ratio 530/480, 1 h; Q01196+Q13951; inhibition, % at 20 µM;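 active means mean inhibition across duplicate retests at 20 µM reaching about 50%, limit read from the data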;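 further: 0% = DMSO wells and 100% = wells with excess untagged CBFb-SMMHC; inhibitors lower the FRET ratio by blocking Runt binding to CBFb-SMMHC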
# Hck Nef HTS – blocks Nef-activated human Hck kinase; AID 463187; P08631; inhibition, % at 20 µM; Recombinant Hck-YEEI plus Nef, Z-Lyte FRET kinase assay; 220,000 tested, 0.68% active;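 active means Hck-Nef kinase inhibition above about 50%, limit read from the data; inactive means inhibition below that limit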;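 further: 0% = DMSO with Hck plus Nef and 100% = Hck alone without Nef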
# Target sequence (P08631 whole entry, looked up): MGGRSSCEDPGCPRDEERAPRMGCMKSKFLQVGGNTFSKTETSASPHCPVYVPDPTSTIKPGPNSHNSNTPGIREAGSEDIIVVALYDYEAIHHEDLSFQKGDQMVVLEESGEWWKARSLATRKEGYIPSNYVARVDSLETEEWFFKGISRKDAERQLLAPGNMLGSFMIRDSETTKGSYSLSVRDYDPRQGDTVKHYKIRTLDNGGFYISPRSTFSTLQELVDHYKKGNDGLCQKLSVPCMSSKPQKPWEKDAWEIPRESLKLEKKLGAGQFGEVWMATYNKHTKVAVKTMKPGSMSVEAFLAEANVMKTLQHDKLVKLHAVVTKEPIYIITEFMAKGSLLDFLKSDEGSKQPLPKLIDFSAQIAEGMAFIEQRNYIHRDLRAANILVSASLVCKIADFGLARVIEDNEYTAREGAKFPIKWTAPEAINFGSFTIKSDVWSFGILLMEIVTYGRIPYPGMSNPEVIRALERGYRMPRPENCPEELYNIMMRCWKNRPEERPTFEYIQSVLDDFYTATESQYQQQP
# CaV13 ICDI inh – Primary screen for inhibitors of IQ motif and Ca2+-dependent inactivation inhibitor domain binding in CACNA1D, Förster resonance energy transfer in living cells, …; HEK cells, CFP/YFP FRET ICDI-IQ, plate reader, 10 min; percent FRET-ratio fall versus neutral wells; inhibition, % at 12.3 µM; 340,000 tested, 0.098% active;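 active means mean replicate inhibition of at least 30% and at least 1% of replicates passing that level; inconclusive means only one of the two criteria is met; inactive means neither criterion is met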;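 further: 0% = median of the neutral control wells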
# RanGTP-Impb inh – disruptors of Ran-importin-beta complex formation – biochemical, FRET, CFP-Ran, YFP-importin-beta, homogeneous, primary screen. cell-free CFP-Ran/YFP-importin-beta FRET ratio. inhibition, % (concentration not given with the values). 300,000 tested, 1.1% active. AID 2216;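 active means more than half of the replicate wells show a fall in the fluorescence ratio signal beyond about 16%, limit read from the data, passing the limit was not always enough; inconclusive means exactly half of the replicate wells pass the set limit; inactive means fewer than half of replicates pass the limit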;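 further: 0% = DMSO wells and 100% = Ran loaded with GDP instead of GTP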
# Numbers without * were called inactive; ? = inconclusive; · = not tested or not shown; + = active, no number.
SMILES,Runt-CBFb FRET,Runt-SMMHC FRET,Hck Nef HTS,CaV13 ICDI inh,RanGTP-Impb inh
COc1ccc(N=Cc2c(O)n(-c3cccc(C)n3)c(=O)c3ccccc23)cc1,-10,7,-1,-23,14
O=C(Nc1ccc2nc(-c3cccs3)c(-c3cccs3)nc2c1)N1CCOCC1,41,62*,12,-2,96*
CN1CCN(C(=O)c2cc3c(=O)n4ccccc4nc3s2)CC1,·,·,·,-7,20*
Cn1c2c(c(=O)n(C)c1=O)NC1(N2)C(=O)Nc2ccccc21 (stereo unspecified),1,-7,12,-5,37*
Cc1ccc(S(=O)(=O)N2CCOCC2)cc1NC(=O)COC(=O)c1cc(=O)[nH]c2ccccc12,2,3,23,-2,26*
Cc1ccc2cc(CN(Cc3ccco3)C(=O)c3cccs3)c(=O)[nH]c2c1,25,19,4,-6,0
CC1=CC2=NC(=O)/C(=C\c3cn(C)c4ccccc34)C(=N)N2O1,3,87*,-18,-20,50*
CC(C)CC(=NNC(=O)c1ccncc1)c1cc(Cl)ccc1O,·,·,·,-23,·
COc1ccc(CCN(C)C(=O)CN2C(=O)NC3(CCCCCC3)C2=O)cc1OC,·,·,·,-6,·
Cc1c(O)c(CN2CCCCC2)cc2c1oc(=O)c1ccccc12,-3,-1,2,-6,-2
Cc1cccn2c(=O)c3cc(C#N)c(=N)n(CCCN4CCOCC4)c3nc12,·,·,25,·,184*
COc1ccc(CN2C=C3C(=O)C(C)(OC(=O)C4CCCC4)C(=O)C=C3C=C2c2ccsc2)cc1 (stereo unspecified),5,27,33,-7,-2
Cc1c(C(=O)NCc2ccc3c(c2)OCCO3)sc(=O)n1Cc1ccccc1F,·,·,·,73*,·
Cc1cc(/C=C2/SC(=O)NC2=O)c(C)n1-c1ccc(N2CCOCC2)cc1,-3,3,5,-4,4
Cc1ccccc1C(=O)N1CCN(c2ccc([N+](=O)[O-])c(NCc3ccco3)c2)CC1,0,-5,0,-1,-2
Cc1nc2nc(-c3ccc(Cl)cc3)cn2nc1C,61*,57*,4,0,78*
NC(=O)c1cc(-c2ccccc2)nc(N2CCCCCC2)n1,-2,-2,-1,-7,3
Cc1ccc([N+](=O)[O-])cc1N,-1,-2,4,5,1
CC(=O)c1cc2c(cc1NC(=O)c1ccc(Cl)cc1)OCCO2,·,·,·,-4,3
CC(C)CCN1C(=O)c2cccc3c(N)ccc(c23)C1=O,·,·,·,+,-302
CCOc1ccc(CN2CCN(Cc3cc4ccccc4[nH]3)CC2CCO)cc1 (stereo unspecified),4,-7,17,-4,21*
Cc1ccc(S(=O)(=O)c2cc3c(=O)n4ccccc4nc3n(C)c2=N)cc1C,·,·,·,3,173*
Cc1nn(-c2ccc(F)cc2)c(C)c1CN1CCN(Cc2ccccc2)C(CCO)C1 (stereo unspecified),-1,1,1,-6,-3
COc1ccc(OCC(=O)Nc2cccc(-c3nc4ccccc4[nH]3)c2)cc1,-2,2,2,-7,31*
COc1ccc(-n2c(C)cc(/C=C3\SC(=S)NC3=O)c2C)cc1,1,-33,21,-13,10
SMILES,Runt-CBFb FRET,Runt-SMMHC FRET,Hck Nef HTS,CaV13 ICDI inh,RanGTP-Impb inh
CCC(C)(C)n1nnnc1C(c1ccc(OC)c(OC)c1)N1CCN(c2ccccc2)CC1 (stereo unspecified),0,-3,0,-6,3
COc1ccc([N+](=O)[O-])cc1NC(=O)CSc1nccc(C)n1,0,-6,9,-2,-2
CCS(=O)(=O)c1ccc2c(c1)N(S(=O)(=O)c1ccc(C)cc1)CC(C(=O)O)O2 (stereo unspecified),-2,-1,6,-3,-1
Cc1ccc(C)c(-n2c(-c3ccco3)n[nH]c2=S)c1,·,·,·,-5,15*
CCN(CC(=O)Nc1ccc(NC(C)=O)cc1)C(=O)COc1ccc(C(=O)c2ccccc2)cc1,-4,0,4,-5,-1
Cc1nc(Nc2ncc3c(n2)CC(C)(C)CC3=O)nc2ccccc12,·,·,·,1,·
CCc1ccccc1NC(=O)/C(C#N)=C\c1ccc(Sc2ccccc2)o1,-6,-28,2,·,16*
CN1CC=C2C(C#N)=C(N)C(C#N)(C#N)C(c3cccc(Cl)c3Cl)C2C1 (stereo unspecified),31,62*,-2,-1,37*
CCOC1=NN(c2ncc(C(F)(F)F)cc2Cl)C(=O)C1,-2,4,25,34*,-1
Cc1cc(Cl)ccc1OCC(=O)n1cc(C(=O)c2cc(Cl)ccc2O)cn1,0,4,33,·,-3
Cn1nc(-c2ccc(Cl)cc2)c2cc(C(=O)NCCN3CCOCC3)sc21,3,-4,2,-9,136*
CN1CCN(Cc2c(O)ccc3c(=O)c(Oc4ccccc4Cl)c(C(F)(F)F)oc23)CC1,-4,-6,7,-10,22*
CCn1cc(C2C(C(=O)Nc3ccc(Br)cn3)=C(C)NC3=C2C(=O)CCC3)c(C)n1 (stereo unspecified),30,74*,23,-4,3
Brc1ccc(CSc2nnc(-c3cccnc3)o2)cc1,-2,-2,51*,-6,-1
COC(=O)Cc1cc(OC)c(OC)cc1Cc1cc(OC)c(OC)cc1CC(=O)OC,-1,-1,-1,-3,-1
CCN1C(=O)[C@@H]2[C@H](C1=O)[C@@H]1C(=O)Nc3ccccc3C(=O)N1[C@@H]2c1ccc(OC)cc1,·,·,·,-4,-4
COCCNC(=S)NCCCNc1nc2cc3c(cc2cc1C#N)OCO3,15,48,70*,·,87*
CCOc1ccc2oc(C(=O)OCC(=O)N3CCCC(C)C3)c(C)c2c1 (stereo unspecified),·,·,·,-5,·
Cc1cc(N2C(=O)C(O)=C(C(=O)c3cc4ccccc4o3)C2c2cccs2)no1 (stereo unspecified),·,·,·,-2,42*
COC(=O)C1CCN(C(=O)c2cc3c(=O)n4cccc(C)c4nc3n2Cc2ccccc2)CC1,-1,5,21,-5,1
O=C(Oc1c(CN2CCOCC2)cc(Cl)c2cccnc12)c1ccccc1F,-1,4,1,-6,33*
Cc1ccc(-c2c(C(=O)Nc3ccccc3C)c(C)[nH]c(=S)c2C#N)o1,-20,-101,56*,-5,2
COc1ccc(NC(=O)c2sc3nc(C)cc(C)c3c2N)c(OC)c1,·,·,·,-19,1
CCCC(=O)NC(=S)Nc1cccc(Cl)c1N1CCCCC1,0,0,0,-8,9
CCn1nc(NC(=O)c2ccccn2)c2cc3cc(C)ccc3nc21,48,82*,23,3,89*
CCCC1OC23CCCCC2C(C#N)(C(=N)O3)C1(C#N)C#N (stereo unspecified),25,33,2,-10,33*
CCN1CCN(c2ccc(S(=O)(=O)N3CCCCC3)cc2NC(=O)Cc2ccccc2F)CC1,·,·,·,-7,4
CCCCSCCCNC(=O)Nc1cccc(OC)c1,-1,-4,-1,-10,1

# Assay outcomes as filed in PubChem BioAssay.
